Test results taken from ChEMBL document CHEMBL4229342, “Synthesis of novel proxyphylline derivatives with dual Anti-Candida albicans and anticancer activity” (Eur J Med Chem, 2018).
Converted amounts (≈) assume the structure as drawn.

Assays:
Candida albicans [1] = test: Growth inhibition of Candida albicans ATCC 90028 at 8 ug/ml incubated for 4 hrs at 35 degC by broth microdilution method relative to control; assay type: functional; details: ATCC 90028, 4 h, read-out: GI
[2] = Toxicity in Galleria mellonella larvae infected with Candida albicans ATCC 90028 infected with 20 uM compound pre-treated cell suspensions assessed as survival incubated in dark for 144 hrs at 30 degC and measured every 24 hrs; assay type: organism-based; details: in vivo
Candida albicans [3] = test: Inhibition of cell adhesion of Candida albicans ATCC 90028 to African green monkey Vero cells at 0.0625 ug/ml relative to untreated control; assay type: functional; details: ATCC 90028, Vero
MCF7 [4] = test: Antiproliferative activity against human MCF7 cells after 72 hrs by MTT assay; assay type: functional, cell-based; details: MCF7, 72 h
Procedure, shortened: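 EC50 was derived from a repeat 72 h MTT assay in CCRF-CEM or MCF-7 cells. It is the concentration killing 50% of tumour cells compared with control cells incubated without inhibitor in 0.5% DMSO.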

MCF7 [5] = test: Antiproliferative activity against human MCF7 cells assessed as cell viability at 100 uM after 72 hrs by MTT assay; assay type: functional; details: MCF7, 72 h, read-out: Activity
Procedure, shortened: (§1)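 MTT viability assay in CCRF-CEM and MCF-7 cells after 72 h exposure at 25, 50, 100 and 200 µM. Results are relative to control cells without inhibitor in 0.5% DMSO. Done in triplicate; values are means ± SD of three independent experiments.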

Vero [6] = test: Cytotoxicity in African green monkey Vero cells at 256 ug/ml incubated for 3 to 18 hrs by XTT assay; assay type: cell-based; details: chlorocebus sabaeus
CCRF-CEM [7] = test: Antiproliferative activity against human CCRF-CEM cells assessed as cell viability at 25 uM after 72 hrs by MTT assay; assay type: functional; details: read-out: Activity; procedure, shortened: as §1
Candida albicans [8] = test: Growth inhibition of Candida albicans ATCC 90028 at 8 ug/ml incubated for 48 hrs at 35 degC by broth microdilution method relative to control; assay type: functional; details: ATCC 90028, 48 h, read-out: GI
Candida albicans [9] = test: Growth inhibition of Candida albicans ATCC 90028 at 16 ug/ml incubated for 48 hrs at 35 degC by broth microdilution method relative to control; assay type: functional; details: ATCC 90028, 48 h, read-out: GI
Candida albicans [10] = test: Growth inhibition of Candida albicans ATCC 90028 at 2 ug/ml incubated for 4 hrs at 35 degC by broth microdilution method relative to control; assay type: functional; details: ATCC 90028, 4 h, read-out: GI
Candida albicans [11] = test: Growth inhibition of Candida albicans ATCC 90028 at 0.125 ug/ml incubated for 18 hrs at 35 degC by broth microdilution method relative to control; assay type: functional; details: ATCC 90028, 18 h, read-out: GI
Candida albicans [12] = test: Growth inhibition of Candida albicans ATCC 90028 at 0.0313 ug/ml incubated for 18 hrs at 35 degC by broth microdilution method relative to control; assay type: functional; details: ATCC 90028, 18 h, read-out: GI
Candida albicans [13] = test: Growth inhibition of Candida albicans ATCC 90028 at 8 ug/ml incubated for 18 hrs at 35 degC by broth microdilution method relative to control; assay type: functional; details: ATCC 90028, 18 h, read-out: GI
Candida albicans [14] = test: Growth inhibition of Candida albicans ATCC 90028 at 2 ug/ml incubated for 18 hrs at 35 degC by broth microdilution method relative to control; assay type: functional; details: ATCC 90028, 18 h, read-out: GI
Candida albicans [15] = test: Growth inhibition of Candida albicans ATCC 90028 at 4 ug/ml incubated for 18 hrs at 35 degC by broth microdilution method relative to control; assay type: functional; details: ATCC 90028, 18 h, read-out: GI
Candida albicans [16] = test: Inhibition of biofilm formation of Candida albicans ATCC 90028 after 48 hrs by XTT assay; assay type: functional, organism-based; details: ATCC 90028, 48 h
Candida albicans [17] = test: Growth inhibition of Candida albicans ATCC 90028 at 0.5 ug/ml incubated for 4 hrs at 35 degC by broth microdilution method relative to control; assay type: functional; details: ATCC 90028, 4 h, read-out: GI
CCRF-CEM [18] = test: Antiproliferative activity against human CCRF-CEM cells assessed as cell viability at 100 uM after 72 hrs by MTT assay; assay type: functional; details: read-out: Activity; procedure, shortened: as §1
Candida albicans [19] = test: Inhibition of cell adhesion of Candida albicans ATCC 90028 to African green monkey Vero cells at 16 ug/ml relative to untreated control; assay type: functional; details: ATCC 90028, Vero
CCRF-CEM [20] = test: Antiproliferative activity against human CCRF-CEM cells assessed as cell viability at 50 uM after 72 hrs by MTT assay; assay type: functional; details: read-out: Activity; procedure, shortened: as §1
Candida albicans [21] = test: Growth inhibition of Candida albicans ATCC 90028 at 0.125 ug/ml incubated for 4 hrs at 35 degC by broth microdilution method relative to control; assay type: functional; details: ATCC 90028, 4 h, read-out: GI
CCRF-CEM [22] = test: Antiproliferative activity against human CCRF-CEM cells assessed as cell viability at 200 uM after 72 hrs by MTT assay; assay type: functional; details: read-out: Activity; procedure, shortened: as §1
Candida albicans [23] = test: Growth inhibition of Candida albicans ATCC 90028 at 4 uM incubated for 48 hrs at 35 degC by broth microdilution method relative to control; assay type: functional; details: ATCC 90028, 48 h
Candida albicans [24] = test: Growth inhibition of Candida albicans ATCC 90028 at 0.0625 ug/ml incubated for 18 hrs at 35 degC by broth microdilution method relative to control; assay type: functional; details: ATCC 90028, 18 h, read-out: GI
Candida albicans [25] = test: Growth inhibition of Candida albicans ATCC 90028 at 1 ug/ml incubated for 4 hrs at 35 degC by broth microdilution method relative to control; assay type: functional; details: ATCC 90028, 4 h, read-out: GI
Candida albicans [26] = test: Growth inhibition of Candida albicans ATCC 90028 at 0.25 ug/ml incubated for 4 hrs at 35 degC by broth microdilution method relative to control; assay type: functional; details: ATCC 90028, 4 h, read-out: GI
Candida albicans [27] = test: Fungicidal activity against Candida albicans ATCC 90028 assessed as drug level causing 3 fold reduction in bacterial count after 48 hrs at 35 degC; assay type: functional; details: ATCC 90028, 48 h
Candida albicans [28] = test: Growth inhibition of Candida albicans ATCC 90028 at 0.25 ug/ml incubated for 18 hrs at 35 degC by broth microdilution method relative to control; assay type: functional; details: ATCC 90028, 18 h, read-out: GI
Candida albicans [29] = test: Inhibition of cell adhesion of Candida albicans ATCC 90028 to African green monkey Vero cells at 2 ug/ml relative to untreated control; assay type: functional; details: ATCC 90028, Vero
Candida albicans [30] = test: Fungicidal activity against Candida albicans ATCC 90028 assessed as log reduction in cell viability at 16 ug/ml after 48 hrs at 35 degC; assay type: functional
Procedure, shortened: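 MFC assay on C. albicans ATCC 90028 following M27-A3, at the molar equivalent of 16 µg/mL. CFU of treated cells were compared with CFU of the untreated inoculum. Activity is given as lg R = lg CFU/mL control − lg CFU/mL treated, and lg R ≥3 was defined as fungicidal. Values are means of two independent experiments.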

MCF7 [31] = test: Antiproliferative activity against human MCF7 cells assessed as cell viability at 25 uM after 72 hrs by MTT assay; assay type: functional; details: MCF7, 72 h, read-out: Activity; procedure, shortened: as §1
Candida albicans [32] = test: Growth inhibition of Candida albicans ATCC 90028 at 1 ug/ml incubated for 18 hrs at 35 degC by broth microdilution method relative to control; assay type: functional; details: ATCC 90028, 18 h, read-out: GI
[33] = Toxicity in Galleria mellonella larvae infected with Candida albicans ATCC 90028 infected with 31 uM compound pre-treated cell suspensions assessed as survival incubated in dark for 144 hrs at 30 degC and measured every 24 hrs; assay type: organism-based; details: in vivo
MCF7 [34] = test: Antiproliferative activity against human MCF7 cells assessed as cell viability at 200 uM after 72 hrs by MTT assay; assay type: functional; details: MCF7, 72 h, read-out: Activity; procedure, shortened: as §1
Vero [35] = test: Cytotoxicity in African green monkey Vero cells up to 64 ug/ml incubated for 3 to 18 hrs by XTT assay; assay type: cell-based; details: chlorocebus sabaeus

| Structure (SMILES) | inhibition of growth at 8 µg/mL (Candida albicans [1]) [%] | survival at 24 h, 20 µM [2] [%] | inhibition at 0.0625 µg/mL (Candida albicans [3]) [%] | EC50 (MCF7 [4]) [µM] | viability at 100 µM (MCF7 [5]) [%] | Activity (Vero [6]) | viability at 25 µM (CCRF-CEM [7]) [%] | inhibition of growth at 8 µg/mL (Candida albicans [8]) [%] | inhibition of growth at 16 µg/mL (Candida albicans [9]) [%] | inhibition of growth at 2 µg/mL (Candida albicans [10]) [%] | inhibition of growth at 0.125 µg/mL (Candida albicans [11]) [%] | inhibition of growth at 0.0313 µg/mL (Candida albicans [12]) [%] | inhibition of growth at 8 µg/mL (Candida albicans [13]) [%] | inhibition of growth at 2 µg/mL (Candida albicans [14]) [%] | inhibition of growth at 4 µg/mL (Candida albicans [15]) [%] | IC50 (Candida albicans [16]) [µM] | inhibition of growth at 0.5 µg/mL (Candida albicans [17]) [%] | viability at 100 µM (CCRF-CEM [18]) [%] | inhibition at 16 µg/mL (Candida albicans [19]) [%] | viability at 50 µM (CCRF-CEM [20]) [%] | also measured |
| --- | --- | --- | --- | --- | --- | --- | --- | --- | --- | --- | --- | --- | --- | --- | --- | --- | --- | --- | --- | --- | --- |
| CC(Cn1cnc2c1c(=O)n(C)c(=O)n2C)OCc1cn(CCCn2nc3c(Br)c(Br)c(Br)c(Br)c3n2)nn1 (stereo not given) | 99.1 | 90 to 100 | 89 | 80 | 59.1 | Toxic | 0 | 99.9 | 100 | 99.1 | 99.1 | 99.1 | 100 | 99.9 | 100 | 20 | 99.1 | 0 | 100 | 0 | inhibition of growth at 0.125 µg/mL (Candida albicans [21]): 99%; viability at 200 µM (CCRF-CEM [22]): 0%; MIC (Candida albicans [23]): 10 µM (≈ 7.94 µg/mL); inhibition of growth at 0.0625 µg/mL (Candida albicans [24]): 99.2%; inhibition of growth at 1 µg/mL (Candida albicans [25]): 99.1%; inhibition of growth at 0.25 µg/mL (Candida albicans [26]): 99.1%; MFC (Candida albicans [27]): 5 µM (≈ 3.97 µg/mL); inhibition of growth at 0.25 µg/mL (Candida albicans [28]): 99.4%; inhibition at 2 µg/mL (Candida albicans [29]): 89%; log(activity) (Candida albicans [30]): 8; viability at 25 µM (MCF7 [31]): 58.3%; inhibition of growth at 1 µg/mL (Candida albicans [32]): 99.4%; survival at 24 h, 31 µM [33]: 90 to 100%; viability at 200 µM (MCF7 [34]): 53.7%; Activity (Vero [35]): Non-Toxic |
| CC(CN1c2ccccc2Sc2ccccc21)OC(=O)OC(C)Cn1cnc2c1c(=O)n(C)c(=O)n2C (stereo not given) | 100 | 90 to 100 | 89 | 80 | 27.1 | Toxic | 22.1 | 100 | 100 | 99.5 | 99.9 | 99.6 | 100 | 100 | 100 | 248 | 99.1 | 0 | 100 | 7.9 | inhibition of growth at 0.125 µg/mL (Candida albicans [21]): 99.1%; viability at 200 µM (CCRF-CEM [22]): 0%; MIC (Candida albicans [23]): 4 µM (≈ 2.09 µg/mL); inhibition of growth at 0.0625 µg/mL (Candida albicans [24]): 99.7%; inhibition of growth at 1 µg/mL (Candida albicans [25]): 99.5%; inhibition of growth at 0.25 µg/mL (Candida albicans [26]): 99%; MFC (Candida albicans [27]): 15 µM (≈ 7.82 µg/mL); inhibition of growth at 0.25 µg/mL (Candida albicans [28]): 99.9%; inhibition at 2 µg/mL (Candida albicans [29]): 89%; log(activity) (Candida albicans [30]): 8; viability at 25 µM (MCF7 [31]): 58.8%; inhibition of growth at 1 µg/mL (Candida albicans [32]): 100%; survival at 24 h, 31 µM [33]: 90 to 100%; viability at 200 µM (MCF7 [34]): 20.8%; Activity (Vero [35]): Non-Toxic |
